Experimental data published in ChEMBL document CHEMBL3108713, “Identification of ML251, a Potent Inhibitor of T. brucei and T. cruzi Phosphofructokinase” (ACS Med Chem Lett, 2014).
Values after ≈ are worked out from the molar mass of the structure shown. Active and inactive are the calls of the source. The calls are words filed in the database; no cut-off is given here.

What was measured:
[1] = Aqueous kinetic solubility of the compound; assay type: physicochemical; conditions: buffer; read-out: Kinetic_solubility
[2] = molecular target: T1, ATP-dependent 6-phosphofructokinase (Trypanosoma cruzi) (UniProt Q4E657); assay: Inhibition of Trypanosoma cruzi PFK at 57 uM
T1 sequence (whole entry): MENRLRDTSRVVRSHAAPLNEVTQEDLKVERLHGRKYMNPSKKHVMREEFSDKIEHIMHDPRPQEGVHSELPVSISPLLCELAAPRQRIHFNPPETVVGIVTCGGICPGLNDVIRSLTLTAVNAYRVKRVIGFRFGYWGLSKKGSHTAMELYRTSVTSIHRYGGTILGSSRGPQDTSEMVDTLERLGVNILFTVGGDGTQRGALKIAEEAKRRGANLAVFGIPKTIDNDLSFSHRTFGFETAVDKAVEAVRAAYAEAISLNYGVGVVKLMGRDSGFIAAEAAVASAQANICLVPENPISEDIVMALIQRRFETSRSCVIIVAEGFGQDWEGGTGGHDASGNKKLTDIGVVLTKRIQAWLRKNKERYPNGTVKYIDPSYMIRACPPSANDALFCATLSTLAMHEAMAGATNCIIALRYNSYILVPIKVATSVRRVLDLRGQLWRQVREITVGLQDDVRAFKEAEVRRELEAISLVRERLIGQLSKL
Procedure, shortened: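 PFK activity is measured by coupling ADP production to ADP-Glo luciferase luminescence at end point. Percent inhibition is recorded at 57 μM, the highest concentration of the dose series, with at least 3 separate experiments averaged.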

[3] = molecular target: T2, ATP-dependent 6-phosphofructokinase (Trypanosoma cruzi, UniProt Q4E657); assay: Inhibition of Trypanosoma cruzi PFK
T2 sequence (Q4E657 whole entry): T1 sequence (whole entry)

[4] = molecular target: T3, ATP-dependent 6-phosphofructokinase (Trypanosoma brucei) (UniProt O15648); assay: Inhibition of Trypanosoma brucei PFK-mediated ADP production using ATP/fructose-6-phosphate as substrate at 57 uM by luciferase based luminescence assay
T3 sequence (whole entry): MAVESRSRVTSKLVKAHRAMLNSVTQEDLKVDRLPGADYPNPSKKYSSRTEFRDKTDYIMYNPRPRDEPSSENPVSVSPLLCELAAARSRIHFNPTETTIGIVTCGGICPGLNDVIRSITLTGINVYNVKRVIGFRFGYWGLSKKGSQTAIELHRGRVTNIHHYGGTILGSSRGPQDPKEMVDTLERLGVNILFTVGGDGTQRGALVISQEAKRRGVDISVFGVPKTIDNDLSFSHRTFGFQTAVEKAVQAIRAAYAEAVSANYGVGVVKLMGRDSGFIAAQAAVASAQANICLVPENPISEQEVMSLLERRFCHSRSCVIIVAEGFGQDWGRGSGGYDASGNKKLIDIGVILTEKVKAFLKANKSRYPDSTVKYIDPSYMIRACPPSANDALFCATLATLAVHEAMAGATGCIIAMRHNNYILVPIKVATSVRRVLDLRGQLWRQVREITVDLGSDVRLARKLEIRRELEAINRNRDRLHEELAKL
Procedure, shortened: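 Recombinant T. brucei PFK; ADP formed by the enzyme is converted to a luminescent signal by a modified luciferase ADP-Glo detection, read at end point.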

[5] = tested on: Trypanosoma brucei brucei; assay: Antitrypanosomal activity against Trypanosoma brucei brucei Lister 427 assessed as cell viability at 1.3 to 33.3 ug/ml after 72 hrs by alamar blue assay; assay type: functional, organism-based
[6] = molecular target: T4, ATP-dependent 6-phosphofructokinase, muscle type (Oryctolagus cuniculus) (UniProt P00511); assay: Inhibition of recombinant rabbit muscle PFK expressed in PFK-deficient Escherichia coli DF1020DE3 using ATP/fructose 6 phosphate as substrate at 1 uM; assay type: tissue-based; conditions: Muscle tissue
T4 sequence (whole entry): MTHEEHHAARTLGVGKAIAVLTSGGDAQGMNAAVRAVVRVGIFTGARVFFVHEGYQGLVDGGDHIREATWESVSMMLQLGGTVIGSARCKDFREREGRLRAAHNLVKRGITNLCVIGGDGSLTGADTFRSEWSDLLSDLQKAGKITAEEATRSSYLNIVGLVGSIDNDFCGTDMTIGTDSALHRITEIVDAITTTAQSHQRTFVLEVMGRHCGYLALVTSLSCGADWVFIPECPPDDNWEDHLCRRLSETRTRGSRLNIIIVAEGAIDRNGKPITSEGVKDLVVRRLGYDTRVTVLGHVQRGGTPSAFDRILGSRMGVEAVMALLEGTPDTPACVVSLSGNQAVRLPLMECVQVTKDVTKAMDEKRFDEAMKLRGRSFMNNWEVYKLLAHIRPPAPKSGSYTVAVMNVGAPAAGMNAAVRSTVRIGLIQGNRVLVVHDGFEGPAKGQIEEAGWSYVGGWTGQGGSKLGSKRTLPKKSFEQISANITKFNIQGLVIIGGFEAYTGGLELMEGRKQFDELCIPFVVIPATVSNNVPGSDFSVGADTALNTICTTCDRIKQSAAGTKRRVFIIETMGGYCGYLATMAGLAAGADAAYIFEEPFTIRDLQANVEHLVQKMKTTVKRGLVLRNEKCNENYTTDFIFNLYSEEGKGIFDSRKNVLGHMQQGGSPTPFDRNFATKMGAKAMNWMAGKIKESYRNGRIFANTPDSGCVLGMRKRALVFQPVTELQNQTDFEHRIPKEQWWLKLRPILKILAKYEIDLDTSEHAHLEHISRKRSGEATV

[7] = Half life in rat liver microsomes; assay type: ADME
[8] = Metabolic stability in human plasma assessed as compound remaining after 2 hrs; assay type: ADME, cell-free; conditions: read-out: Stability
[9] = Cytotoxicity against human MRC5 cells assessed as intracellular ATP content after 72 hrs by Cell titer-Glo luminiscent assay; assay type: cell-based
[10] = molecular target: T5, ATP-dependent 6-phosphofructokinase (Trypanosoma brucei, UniProt O15648); assay: Inhibition of Trypanosoma brucei PFK-mediated ADP production using ATP/fructose-6-phosphate as substrate by luciferase based luminescence assay
T5 sequence (O15648 whole entry): T3 sequence (whole entry)
Procedure, shortened: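 Recombinant enzyme; ADP formed by PFK detected with modified luciferase (ADP-Glo) luminescent end-point in 1536-well format.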

[11] = molecular target: T5, ATP-dependent 6-phosphofructokinase; assay: Mixed type inhibition Trypanosoma brucei PFK using ATP as substrate by Line-weaver Burk plot analysis
Procedure, shortened: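 Coupled biochemical PFK assay titrating ATP at several inhibitor levels (0, 1.5, 12.5, 50, 100 nM), F6P held saturating at 2 mM; initial velocities analysed by Lineweaver–Burk transformation, Ki from secondary plots.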

[12] = Metabolic stability in mouse plasma assessed as compound remaining after 2 hrs; assay type: ADME, cell-free; conditions: read-out: Stability
[13] = molecular target: T5, ATP-dependent 6-phosphofructokinase; assay: Competitive inhibition Trypanosoma brucei PFK using fructose-6-phosphate as substrate by Line-weaver Burk plot analysis
Procedure, shortened: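 Coupled biochemical PFK assay titrating F6P at several inhibitor levels (0, 1.5, 12.5, 50, 100 nM), ATP held saturating at 0.5 mM; initial velocities analysed by Lineweaver–Burk transformation, Ki from secondary plots.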

[14] = Half life in mouse liver microsomes; assay type: ADME, Microsome
[15] = tested on: Trypanosoma brucei brucei; assay: Antitrypanosomal activity against Trypanosoma brucei brucei Lister 427 assessed as cell viability after 72 hrs by alamar blue assay; assay type: functional; conditions: for EC50: Lister 427, 72 h, read-out: ED50 (the source's name)
[16] = Half life in human liver microsomes; assay type: ADME

Row | solubility kinetic [1] [mg/mL] | inhibition [2] [%] | IC50 [3] [µM] | inhibition [4] [%] | inhibition [6] | half-life [7] [h] | remaining at 2 h [8] [%] | IC50 [10] [µM] | Ki [11] [µM] | remaining at 2 h [12] [%] | Ki [13] [µM] | half-life [14] [h] | EC50 [15] [µM] | half-life [16] [h] | Compound | Activity [5] | CC50 at 72 h [9] [µM] | Activity [15]
1 | > 0.081 | > 80 | 0.172 | > 80 | inactive | > 0.5 | > 95 | 0.015 | 0.24 | > 95 | 0.052 |  |  |  | O=C(Cc1ccc(F)c(Cl)c1)Nc1ccc(S(=O)(=O)Nc2nncs2)cc1 | inactive | > 46 | 
2 | > 0.081 | > 80 | 0.13 | > 80 |  | > 0.5 | > 95 | 0.37 |  | > 95 |  | 3.85 | 16.3 | 5.5 | O=C(Cc1ccc(Cl)c(Cl)c1)Nc1ccc(S(=O)(=O)Nc2ccon2)cc1 |  | > 46 | Dose-dependent effect
3 | 0.0233 (≈ 52.9 µM) | > 80 | 0.23 | > 80 |  | 0.162 |  | 0.41 |  |  |  | 6.8 | 26.8 |  | Cc1cc(NS(=O)(=O)c2ccc(NC(=O)Cc3ccc(Cl)c(Cl)c3)cc2)no1 |  | > 46 | Dose-dependent effect
